In ChEMBL document CHEMBL1151417, “Cytotoxic triterpenoid glycosides from the roots of Gordonia chrysandra” (J Nat Prod, 2009):

Columns and labels:
Format in all cases: functional, cell-based
[1] = system: HCT-8; assay: Cytotoxicity against human HCT8 cells after 96 hrs by MTT assay; settings: HCT-8, 96 h
Summary of the method: (§1)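 Cells kept in RPMI 1640 with 10% FBS, L-glutamine, penicillin/streptomycin at 37 °C, 5% CO2. 1.5 × 10³ cells/well seeded; after 24 h compounds added in DMSO at five final concentrations (0.01-10 […]), triplicate wells, 96 h exposure. MTT (0.5 mg/mL) 4 h at 37 °C, formazan dissolved in DMSO, A570 read. IC50 = 50% OD reduction vs control from dose-response curve.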

[2] = system: A549; assay: Cytotoxicity against human A549 cells after 96 hrs by MTT assay; settings: A549, 96 h; summary of the method: as §1
[3] = system: Bel-7402; assay: Cytotoxicity against human Bel7402 cells after 96 hrs by MTT assay; settings: Bel-7402, 96 h; summary of the method: as §1
[4] = system: A2780; assay: Cytotoxicity against human A2780 cells after 96 hrs by MTT assay; settings: A2780, 96 h; summary of the method: as §1
[5] = system: BGC-823; assay: Cytotoxicity against human BGC823 cells after 96 hrs by MTT assay; settings: BGC-823, 96 h; summary of the method: as §1

SMILES	IC50 [1]	IC50 [2]	IC50 [3]	IC50 [4]	IC50 [5]
C/C=C(/C)C(=O)O[C@H]1[C@H](OC(=O)/C(C)=C\C)[C@]2(CO)[C@H](O)C[C@]3(C)C(=CC[C@@H]4[C@@]5(C)CC[C@H](O[C@@H]6O[C@H](C(=O)O)[C@@H](O)[C@H](O[C@@H]7OC[C@H](O)[C@H](O)[C@H]7O)[C@H]6O)[C@@](C)(CO)[C@@H]5CC[C@]43C)[C@@H]2CC1(C)C [GORDONOSIDE A]	> 10 µM	> 10 µM	4.7 µM	5.5 µM	> 10 µM
C/C=C(/C)C(=O)O[C@H]1[C@H](OC(=O)/C(C)=C\C)[C@]2(CO)[C@H](OC(C)=O)C[C@]3(C)C(=CC[C@@H]4[C@@]5(C)CC[C@H](O[C@@H]6O[C@H](C(=O)O)[C@@H](O)[C@H](O[C@@H]7OC[C@H](O)[C@H](O)[C@H]7O)[C@H]6O)[C@@](C)(CO)[C@@H]5CC[C@]43C)[C@@H]2CC1(C)C [GORDONOSIDE B]	> 10 µM	> 10 µM	> 10 µM	> 10 µM	> 10 µM
C/C=C(/C)C(=O)O[C@H]1[C@H](OC(=O)/C(C)=C\C)[C@]2(CO)[C@H](O)C[C@]3(C)C(=CC[C@@H]4[C@@]5(C)CC[C@H](O[C@@H]6O[C@H](C(=O)O)[C@@H](O)[C@H](O[C@@H]7OC[C@H](O)[C@H](O)[C@H]7O)[C@H]6O)C(C)(C)[C@@H]5CC[C@]43C)[C@@H]2CC1(C)C [GORDONOSIDE C]	1.2 µM	1.8 µM	0.7 µM	0.4 µM	2.5 µM
C/C=C(/C)C(=O)O[C@H]1[C@H](OC(=O)/C(C)=C\C)[C@]2(CO)[C@H](OC(C)=O)C[C@]3(C)C(=CC[C@@H]4[C@@]5(C)CC[C@H](O[C@@H]6O[C@H](C(=O)O)[C@@H](O)[C@H](O[C@@H]7OC[C@H](O)[C@H](O)[C@H]7O)[C@H]6O)C(C)(C)[C@@H]5CC[C@]43C)[C@@H]2CC1(C)C [GORDONOSIDE D]	> 10 µM	> 10 µM	> 10 µM	> 10 µM	> 10 µM
C/C=C(/C)C(=O)O[C@H]1[C@H](OC(=O)/C(C)=C\C)[C@]2(CO)[C@H](O)C[C@]3(C)C(=CC[C@@H]4[C@@]5(C)CC[C@H](O[C@@H]6O[C@H](C(=O)O)[C@@H](O)[C@H](O[C@@H]7OC[C@H](O)[C@H](O)[C@H]7O)[C@H]6O)[C@@](C)(C=O)[C@@H]5CC[C@]43C)[C@@H]2CC1(C)C [GORDONOSIDE E]	2.7 µM	> 10 µM	1.1 µM	2 µM	> 10 µM
C/C=C(/C)C(=O)O[C@H]1[C@H](OC(=O)/C(C)=C\C)[C@]2(CO)[C@H](O)C[C@]3(C)C(=CC[C@@H]4[C@@]5(C)CC[C@H](O[C@@H]6O[C@H](C(=O)O)[C@@H](O)[C@H](O[C@@H]7OC[C@H](O)[C@H](O)[C@H]7O)[C@H]6O)[C@@](C)(C(=O)OC)[C@@H]5CC[C@]43C)[C@@H]2CC1(C)C [GORDONOSIDE F]	> 10 µM	> 10 µM	1.3 µM	2 µM	> 10 µM
C/C=C(/C)C(=O)O[C@H]1[C@H](OC(=O)/C(C)=C\C)[C@]2(CO)[C@H](O)[C@H](O)[C@]3(C)C(=CC[C@@H]4[C@@]5(C)CC[C@H](O[C@@H]6O[C@H](C(=O)O)[C@@H](O)[C@H](O[C@@H]7OC[C@H](O)[C@H](O)[C@H]7O)[C@H]6O)[C@@](C)(C(=O)OC)[C@@H]5CC[C@]43C)[C@@H]2CC1(C)C [GORDONOSIDE G]	> 10 µM	> 10 µM	> 10 µM	> 10 µM	> 10 µM
CC(=O)O[C@H]1C(=O)[C@@]2(C)[C@H]([C@H](OC(=O)c3ccccc3)[C@]3(O)C[C@H](OC(=O)[C@H](O)[C@@H](NC(=O)c4ccccc4)c4ccccc4)C(C)=C1C3(C)C)[C@]1(OC(C)=O)CO[C@@H]1C[C@@H]2O [PACLITAXEL]	3.6 µM	0.001 µM	6.3 µM	0.9 µM	0.04 µM
